Screens as filed in PubChem BioAssay.
Hits are enriched below; roughly 3% of the tested compounds scored in any of these assays.
Tn6 DDE FP = DD(E)-Tn6 binding inhibition, primary FP screen | P02675 | Fibrin DD(E) TRITC-Tn6 fluorescence polarization displacement | inhibition, % at 8.3 µM | actives 0.21% (n = 370,000);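 active = inhibition above a per-campaign cutoff: mean of compounds within control limits plus 3 SD, cut at about 15% in these data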
Tn7 DDE FP = disrupts Tn7 cyclic peptide binding to fibrin D-Dimer-E complex. FP displacement of FITC-Tn7 peptide from fibrin DD(E); 0% = median of compound wells per plate. P02675. inhibition, % at 8.3 µM. AID 720508. actives 0.13% (n = 370,000);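 active = inhibition above the mean of compounds falling within the control limits plus 3 SD of them, cut at about 14% in these data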
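Test system: human clot-derived fibrin DD(E) complex / Quantity: 2 µM final DD(E) protein / Incubation: 10 min plus 3 h, room temperature / Measured by: fluorescence polarization / Benchmarks: high control of 10 µM Aha-Tn7 peptide / Replicates: singlicate testing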
PLC-gamma1 inh = PLC-gamma1 (human) inhibition, primary screen; P19174; purified PLC-gamma1, fluorogenic substrate, fluorescence; inhibition, % at 12.2 µM; actives 0.84% (n = 370,000); AID 720700
CendR NRP1 mod = alters CendR peptide binding to human NRP-1; O14786; FAM-RPARPAR peptide binding to NRP-1, fluorescence polarization; inhibition, % at 25 µM; actives 0.85% (n = 360,000); AID 602438;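 active = inhibition or corrected inhibition above about 18%, plus a signal ratio from 0.5 to 1.5, limit read from the data, passing the limit was not always enough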
KLK7 zymogen act = activators of human kallikrein-7 zymogen | P49862 | purified proKLK7, EDANS-DABCYL substrate fluorescence; 100% is mature enzyme control, 0% vehicle | activation, % at 7 µM | actives 0.9% (n = 370,000);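 active = activation above the mean of all tested compounds plus 3 SD, computed per campaign excluding outliers beyond control limits, cut at about 13% in these data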
Target sequence (P49862 whole entry, looked up): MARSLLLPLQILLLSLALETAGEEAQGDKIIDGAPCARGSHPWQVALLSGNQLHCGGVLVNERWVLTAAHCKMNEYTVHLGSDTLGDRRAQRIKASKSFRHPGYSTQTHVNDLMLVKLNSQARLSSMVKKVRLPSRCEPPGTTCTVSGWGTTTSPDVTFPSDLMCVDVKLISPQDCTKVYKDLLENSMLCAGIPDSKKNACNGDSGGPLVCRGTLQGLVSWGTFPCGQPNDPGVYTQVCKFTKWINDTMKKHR
PLCb3 inh = inhibitors of human phospholipase C beta3 | Q01970 | Purified PLC-beta3, fluorogenic substrate, fluorescence | inhibition, % at 12.2 µM | actives 0.18% (n = 370,000) | AID 720704; in the data active = inhibition above about 11%
PLCgamma1 ctr = inhibits human PLC-gamma1 in PLC-beta3 counter-screen; shares compounds with PLC-gamma1 inh; purified PLC-gamma1, fluorogenic substrate, fluorescence; inhibition, % at 12.3 µM; actives 3.1% (n = 3,300); AID 743258
PLCb3 confirm = confirmation of human PLC-beta3 inhibitors; shares compounds with PLC-gamma1 inh; purified PLC-beta3, fluorogenic substrate fluorescence; inhibition, % at 12.3 µM; actives 1% (n = 3,300); AID 743261; in the data active = inhibition above about 11%
A number is an active result; – = inactive; · = no result given. Rule as the data show it, unless noted: active = inhibition above about 9.5%; inactive = the rest.

SMILES	Tn6 DDE FP	Tn7 DDE FP	PLC-gamma1 inh	CendR NRP1 mod	KLK7 zymogen act	PLCb3 inh	PLCgamma1 ctr	PLCb3 confirm
CC(C)(C)Cc1nnc(NC(=O)COc2ccc(Cl)cc2Cl)o1	–	–	–	·	·	–	·	·
COc1ccccc1-n1c(CNCC2CCCO2)nc2ccccc2c1=O (centres undefined)	–	–	12.8	–	–	11.2	9.6	–
c1ccc(CCN2CCC3CCNC3C2)cc1 (centres undefined)	–	–	–	·	–	–	·	·
CCC(=NCC1CCCO1)c1c(O)n(Cc2ccccc2)c(=O)[nH]c1=O (centres undefined)	–	–	–	–	–	19.7	–	14.7
c1ccc(Cc2cnc(N3CCNCC3)nc2)cc1	–	–	–	·	–	–	·	·
Cc1cccc(OCC(=O)N2CCN(Cc3ccc4c(c3)OCO4)CC2)c1	–	–	–	–	–	–	·	·
Cn1cc(P(=S)(c2ccccc2)c2ccccc2)c2ccccc21	–	–	–	·	·	–	·	·
CCN1CCC2(CC1)NC(CO)(CO)CO2	–	–	10.6	–	–	–	–	–
CCCCN(Cc1ccccc1)C1CCN(CCc2ccccc2)CC1	–	–	12.9	–	–	–	–	–
S=P(c1ccccc1)(c1ccccc1)c1c[n+](Cc2ccccc2)c2ccccn12	–	–	–	·	·	–	·	·
CCC1([N+](=O)[O-])COP(N)(=O)OC1 (centres undefined)	–	–	–	–	–	–	·	·
Cc1cc(Cl)nc(N)n1	–	–	12.6	–	–	–	–	–
